Experimental data reported in ChEMBL document CHEMBL1250446, “Novel targets for Huntington's disease in an mTOR-independent autophagy pathway” (Nat Chem Biol, 2008).
Calls of active or inactive are those of the source. The calls are words filed in the database; no cut-off is given here. Residues, ends and D or L forms follow the SMILES beside them.

Assays:
COS-7 [1] = assay: Induction of autophagy in african green monkey COS7 cells assessed as increase in LC3-2 vesicle at 50 uM after 24 hrs by immunofluorescence assay; type: functional, cell-based; conditions: Chlorocebus aethiops
Summary of the method: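 Fixed COS-7 cells, after 24 h exposure, immunostained for LC3 with an anti-LC3 primary and Alexa-conjugated secondary; confocal imaging of LC3-positive vesicles.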

HeLa = assay: Induction of autophagy in human HeLa cells expressing EGFP-LC3 assessed as increase in LC3-2 level at 50 uM in presence of 400 nM bafilomycin A1; type: functional, cell-based
Drosophila [2] = assay: Protection of neurodegeneration in Drosophila Huntington's disease model assessed as induction autophagy at 1.25 mM; type: functional, organism-based
Summary of the method: (§1)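 Progeny reared on instant food with drug (from 0.5 M DMSO stock) or DMSO, at 25°C, 70% humidity, 12 h light/dark. Photoreceptors scored by pseudopupil technique 2 days after eclosion; paired t-test on experiment averages.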

SK-N-SH [3] = assay: Induction of autophagy in human SK-N-SH cells expressing EGFP-HDQ74/m-calpain assessed as inhibition of EGFP-HDQ74 aggregation at 1 uM after 48 hrs; type: functional, cell-based
Drosophila [4] = assay: Protection of neurodegeneration in Drosophila Huntington's disease model assessed as induction autophagy at 2.5 mM; type: functional, organism-based; summary of the method: as §1
Danio rerio [5] = species: Danio rerio; assay: Protection of neurodegeneration in zebrafish Huntington's disease model expressing EGFP-tagged huntingtin exon with EGFP-HDQ71 in rod photoreceptor assessed as induction of rhodopsin expression at 3 uM; type: functional, organism-based
Summary of the method: (§2)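 Zebrafish larvae dark-reared 3–9 d.p.f. with drug in E3, refreshed daily, then lysed in RIPA/DTT. Western blot with anti-rhodopsin (Zpr3, 1:1000), anti-Zpr1 and anti-EGFP antibodies; ECL detection.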

Danio rerio [6] = species: Danio rerio; assay: Protection of neurodegeneration in zebrafish Huntington's disease model expressing EGFP-tagged huntingtin exon with EGFP-HDQ71 in rod photoreceptor assessed as loss of rhodopsin expression at 3 uM
SK-N-SH (Homo sapiens) [7] = assay: Induction of autophagy in human SK-N-SH cells assessed as increase in LC3-2 level at 0.33 uM after 24 hrs by immunoblotting analysis
SK-N-SH (Homo sapiens) [8] = assay: Induction of autophagy in human SK-N-SH cells expressing EGFP-HDQ74 assessed as reduction in EGFP-HDQ74 aggregation at 1 uM after 48 hrs by densitometric analysis
Mus musculus = species: Mus musculus; assay: Induction of autophagy in Atg deficient mouse […] expressing EGFP-HDQ74 at 1 uM after 48 hrs; type: functional
SK-N-SH [9] = assay: Induction of autophagy in human SK-N-SH cells expressing EGFP-HDQ74 assessed as inhibition of Bay K8644-induced EGFP-HDQ74 aggregation at 1 uM after 48 hrs; type: functional, cell-based
Summary of the method: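 SK-N-SH cells transfected with EGFP-HDQ74 (LipofectAMINE PLUS, 4 h), then exposed alongside 1 μM (±)-Bay K8644. Proportion of EGFP-positive cells with aggregates scored at 48 h post-transfection by a blinded observer.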

Danio rerio [10] = species: Danio rerio; assay: Protection of neurodegeneration in zebrafish Huntington's disease model expressing EGFP-tagged huntingtin exon with EGFP-HDQ71 in rod photoreceptor assessed as decrease in […] aggregation at 3 uM; type: functional, organism-based
Summary of the method: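 Transgenic zebrafish larvae raised in PTU to 3 d.p.f., then dark-reared 3–9 d.p.f. with drug in E3 medium (pH 7.2), refreshed daily. Fixed fish were cryosectioned at 12 μm and aggregates counted over 96 μm of the central eye. Means from 10 fish per group; ANOVA with Dunnett's test.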

Danio rerio [11] = species: Danio rerio; assay: Protection of neurodegeneration in zebrafish Huntington's disease model expressing EGFP-tagged huntingtin exon with EGFP-HDQ71 in rod photoreceptor assessed as decrease in […] aggregation at 3 uM
SK-N-MC [12] = assay: Induction of autophagy in Atg positive human SK-N-MC cells expressing EGFP-HDQ74 at 1 uM after 48 hrs; type: functional, cell-based
PC-12 [13] = assay: Induction of autophagy in differentiated rat stable inducible PC12 cells expressing A53T alpha-synuclein assessed as A53T alpha-synuclein clearance at 10 uM after 96 hrs by calpain activation assay; type: functional, cell-based
COS-7 [14] = assay: Induction of autophagy in african green monkey COS7 cells assessed as increase in autophagosome at 50 uM after 24 hrs by electron microscopy; type: functional, cell-based; conditions: Chlorocebus aethiops
Summary of the method: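 COS-7 cells exposed 24 h, fixed, and examined by electron microscopy. Early and late autophagosome-like structures were counted per 50 cell profiles. Student's t-test; error bars are standard error of the mean.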

COS-7 [15] = assay: Induction of autophagy in african green monkey COS7 cells expressing EGFP-HDQ74 assessed as inhibition of PLC-epsilon overexpression-induced EGFP-HDQ74 aggregation at 50 uM after 48 hrs; type: functional, cell-based; conditions: Chlorocebus aethiops
COS-7 [16] = assay: Induction of autophagy in african green monkey COS7 cells expressing EGFP-HDQ74/rheb assessed as reduction in EGFP-HDQ74 aggregation at 50 uM after 48 hrs; type: functional, cell-based; conditions: Chlorocebus aethiops
COS-7 [17] = assay: Induction of autophagy in african green monkey COS7 cells expressing EGFP-LC3 assessed as increase in EGFP-LC3 vesicle at 50 uM after 24 hrs; type: functional, cell-based; conditions: Chlorocebus aethiops
PC-12 [18] = assay: Induction of autophagy in undifferentiated rat stable inducible PC12 cells expressing A53T alpha-synuclein assessed as A53T alpha-synuclein clearance at 10 uM after 96 hrs by calpain activation assay; type: functional, cell-based
PC-12 [19] = assay: Induction of autophagy in undifferentiated rat stable inducible PC12 cells expressing EGFP-HDQ74 assessed as EGFP-HDQ74 clearance at 10 uM after 96 hrs by calpain activation assay; type: functional, cell-based
PC-12 [20] = assay: Induction of autophagy in differentiated rat stable inducible PC12 cells expressing EGFP-HDQ74 assessed as EGFP-HDQ74 clearance at 10 uM after 96 hrs by calpain activation assay; type: functional, cell-based
COS-7 [21] = assay: Induction of autophagy in african green monkey COS7 cells expressing EGFP-HDQ74/rheb assessed as reduction in EGFP-HDQ74 aggregation at 0.2 uM after 2 hrs; type: functional, cell-based; conditions: Chlorocebus aethiops
COS-7 [22] = assay: Induction of autophagy in african green monkey COS7 cells expressing EGFP-LC3 assessed as increase in EGFP-LC3 vesicle at 0.2 uM after 2 hrs; type: functional, cell-based; conditions: Chlorocebus aethiops
Summary of the method: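 COS-7 transfected 4 h with EGFP-LC3, then exposed 2 h together with 2.5 μM thapsigargin. Each EGFP-positive cell was scored positive if it had >5 EGFP-LC3 vesicles. Blinded fluorescence microscopy; triplicate, at least twice.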

PC-12 [23] = assay: Induction of autophagy in rat stable inducible PC12 cells assessed as increase in LC3-2 level at 500 uM after 24 hrs by immunoblotting analysis; type: functional, cell-based
Summary of the method: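 Stable inducible PC12 cells exposed 24 h; endogenous LC3-II measured by anti-LC3 immunoblotting, with densitometry relative to actin.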

PC-12 [24] = assay: Induction of autophagy in rat stable inducible PC12 cells expressing A53T alpha-synuclein assessed as inhibition of PACAP-retarded A53T alpha-synuclein clearance at 500 uM after 24 hrs by densitometric analysis; type: functional, cell-based
Summary of the method: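 Inducible PC12 A53T α-synuclein line (doxycycline 1 μg/ml 48 h, then 24 h off-induction) treated 24 h with 100 nM PACAP with or without compound. Clearance measured by anti-HA immunoblot, densitometry relative to actin.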

PC-12 [25] = assay: Induction of autophagy in rat stable inducible PC12 cells expressing A53T alpha-synuclein assessed as A53T alpha-synuclein clearance at 500 uM after 24 hrs by densitometric analysis; type: functional, cell-based
Summary of the method: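 Inducible PC12 A53T α-synuclein (HA) cells induced with 1 μg/ml doxycycline for 48 h. Doxycycline then removed for 24 h with compound or DMSO. Remaining protein measured by anti-HA immunoblot, densitometry relative to actin.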

SK-N-SH [26] = assay: Induction of autophagy in human SK-N-SH cells expressing EGFP-HDQ74 assessed as reduction in EGFP-HDQ74 aggregation at 500 uM after 48 hrs by densitometric analysis; type: functional, cell-based
Danio rerio [27] = species: Danio rerio; assay: Protection of neurodegeneration in zebrafish Huntington's disease model expressing EGFP-tagged huntingtin exon with EGFP-HDQ71 in rod photoreceptor assessed as decrease in […] aggregation at 100 uM; type: functional, organism-based
Summary of the method: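 Transgenic zebrafish embryos kept in 0.1 mM PTU from 1 to 3 d.p.f. and screened by EGFP, then dark-reared 3–9 d.p.f. in compound in E3 medium (pH 7.2), refreshed daily. Fixed in 4% PFA, cryosectioned at 12 μm; aggregates counted over 96 μm of central eye. Mean of 10 fish; ANOVA with Dunnett test.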

Danio rerio [28] = species: Danio rerio; assay: Protection of neurodegeneration in zebrafish Huntington's disease model expressing EGFP-tagged huntingtin exon with EGFP-HDQ71 in rod photoreceptor assessed as induction of rhodopsin expression at 100 uM; type: functional, organism-based
Summary of the method: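 Zebrafish larvae dosed 3–9 d.p.f. in E3 medium (daily refresh, dark-reared), lysed in 80% RIPA/100 mM DTT with protease inhibitor for 1 h on ice. Proteins run on 10% SDS-PAGE and blotted with anti-rhodopsin (Zpr3, 1:1000), anti-Zpr1 and anti-EGFP; ECL detection.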

COS-7 [29] = assay: Induction of autophagy in african green monkey COS7 cells expressing EGFP-HDQ74/m-calpain assessed as decrease in EGFP-HDQ74 aggregation at 500 uM after 48 hrs; type: functional, cell-based; conditions: Chlorocebus aethiops
COS-7 [30] = assay: Induction of autophagy in african green monkey COS7 cells expressing PLC-epsilon assessed as calpain activation at 2.5 uM after 30 mins by immunoblotting analysis; type: functional, cell-based; conditions: Chlorocebus aethiops
Summary of the method: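 Calpain activation in COS-7 after 30 min exposure, alongside 2.5 μM thapsigargin where applied; immunoblot of the active calpain small subunit.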

SK-N-MC [31] = assay: Cytotoxicity against human SK-N-MC cells expressing EGFP-HDQ74 at 1 uM after 48 hrs; type: cell-based
SK-N-SH [32] = assay: Induction of autophagy in human SK-N-SH cells assessed as inhibition of Bay K8644-induced calpain activation; type: functional, cell-based
Summary of the method: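 SK-N-SH cells pretreated 15 min, then given 1 μM (±)-Bay K8644 for 4 h. The active calpain small subunit was detected by immunoblot.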

Danio rerio [33] = species: Danio rerio; assay: Protection of neurodegeneration in zebrafish Huntington's disease model expressing EGFP-tagged huntingtin exon with EGFP-HDQ71 in rod photoreceptor assessed as induction of rhodopsin expression at 1 uM; type: functional, organism-based; summary of the method: as §2

## CSCC[C@@H](C=O)NC(=O)[C@H](CC(C)C)NC(=O)[C@H](CC(C)C)NC(C)=O (Ac-Leu-Leu-Met-aldehyde)
COS-7 [1]
  Activity: Active
HeLa
  Activity: Active

## COc1ccc(CCN(C)CCCC(C#N)(c2ccc(OC)c(OC)c2)C(C)C)cc1OC (stereo not given)
Drosophila [2]
  Activity: Active
SK-N-SH [3]
  Activity: inactive
Drosophila [4]
  Activity: Active
Danio rerio [5]
  Activity: Active
Danio rerio [6]
  Activity: inactive
SK-N-SH (Homo sapiens) [7]
  Activity: Active
SK-N-SH (Homo sapiens) [8]
  Activity: Active
Mus musculus
  Activity: inactive
SK-N-SH [9]
  Activity: Active
Danio rerio [10]
  Activity: Active
Danio rerio [11]
  Activity: Active
SK-N-MC [12]
  Activity: Active

## CCCC[C@@H](C=O)NC(=O)[C@H](CC(C)C)NC(=O)OCc1ccccc1
PC-12 [13]
  Activity: Active
COS-7 [14]
  Activity: Active
COS-7 [15]
  Activity: Active
COS-7 [16]
  Activity: Active
COS-7 [17]
  Activity: Active
PC-12 [18]
  Activity: Active
PC-12 [19]
  Activity: Active
PC-12 [20]
  Activity: Active
HeLa
  Activity: Active

## CO[C@H]1C[C@@H]2CC[C@@H](C)[C@@](O)(O2)C(=O)C(=O)N2CCCC[C@H]2C(=O)O[C@H]([C@H](C)C[C@@H]2CC[C@@H](O)[C@H](OC)C2)CC(=O)[C@H](C)/C=C(\C)[C@@H](O)[C@@H](OC)C(=O)[C@H](C)C[C@H](C)/C=C/C=C/C=C/1C
COS-7 [21]
  Activity: Active
COS-7 [22]
  Activity: Active

## C[C@H]1O[C@@H](n2cnc3c(N)ncnc32)C[C@@H]1O
PC-12 [23]
  Activity: Active
PC-12 [24]
  Activity: Active
PC-12 [25]
  Activity: Active
SK-N-SH [26]
  Activity: Active
Danio rerio [27]
  Activity: Active
Danio rerio [28]
  Activity: Active
COS-7 [29]
  Activity: Active

## COC(=O)C1=C(C)NC(C)=C([N+](=O)[O-])C1c1ccccc1C(F)(F)F (racemic)
Danio rerio [5]
  Activity: inactive
SK-N-SH (Homo sapiens) [8]
  Activity: inactive
COS-7 [30]
  Activity: Active
Mus musculus
  Activity: inactive
SK-N-MC [31]
  Activity: Toxic
SK-N-SH [32]
  inhibition: Dose-dependent effect
Danio rerio [33]
  Activity: Active
SK-N-MC [12]
  Activity: Active
